Source: ChEMBL document CHEMBL6153064, “Structure-based discovery of novel diarylpyrimidines as potent and selective Non-Nucleoside reverse transcriptase inhibitors: From CH(CN)-Biphenyl-Diarylpyrimidines to CNNH2-Biphenyl-Diarylpyrimidines” (Eur J Med Chem, 2025)

Tests used:
[1] = system: Human immunodeficiency virus 1; test: Antiviral activity against wild type HIV-1 IIIB infected in human MT4 cells […]; assay type: functional, organism-based; details: Human immunodeficiency virus 1, IIIB
[2] = Selectivity index, ratio of CC50 for cytotoxicity against human MT4 cells to EC50 for antiviral activity against wild type HIV-1 IIIB infected in human MT4 cells; assay type: toxicity, cell-based; details: read-out: Ratio CC50/EC50
Summary of the method: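 Selectivity index calculated as CC50/EC50 ratio, both values from MTT viability readout in MT-4 cells, antiviral arm using wild-type HIV-1 IIIB.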

[3] = Cytotoxicity against human MT4 cells by MTT assay; assay type: toxicity, cell-based

SMILES	EC50 [1] [nM]	selectivity ratio [2]	CC50 [3] [nM]
N#Cc1ccc(Nc2nccc(C(NC3CC3)c3ccc(-c4ccc(C#N)cc4)cc3C(F)(F)F)n2)cc1 (configuration not stated)	294	250	75000
N#Cc1ccc(Nc2nccc(C(NCCF)c3ccc(-c4ccc(C#N)cc4)cc3Cl)n2)cc1 (configuration not stated)	77	> 3370	> 259000
N#Cc1ccc(Nc2nccc(C(NCCCCl)c3ccc(-c4ccc(C#N)cc4)cc3Cl)n2)cc1 (configuration not stated)	195	> 1260	> 244000
CCCNC(c1ccnc(Nc2ccc(C#N)cc2)n1)c1ccc(-c2ccc(C#N)cc2)cc1OC (configuration not stated)	131	110	14000
N#Cc1ccc(Nc2nccc(C(NC3CC3)c3ccc(-c4ccc(C#N)cc4)cc3Cl)n2)cc1 (configuration not stated)	147	> 1800	> 262000
CCNC(c1ccnc(Nc2ccc(C#N)cc2)n1)c1ccc(-c2ccc(C#N)cc2)cc1OC (configuration not stated)	326	60	20000
N#Cc1ccc(Nc2nccc(C(NC3CC3)c3ccc(-c4ccc(C#N)cc4)cc3F)n2)cc1 (configuration not stated)	630	> 431	> 271000
COc1cc(-c2ccc(C#N)cc2)ccc1C(NC1CC1)c1ccnc(Nc2ccc(C#N)cc2)n1 (configuration not stated)	72	1680	123000
CCCNC(c1ccnc(Nc2ccc(C#N)cc2)n1)c1ccc(-c2ccc(C#N)cc2)cc1OC(F)(F)F (configuration not stated)	662	40	27000
COc1cc(-c2ccc(C#N)cc2)ccc1C(NC(C)C)c1ccnc(Nc2ccc(C#N)cc2)n1 (configuration not stated)	211	94	20000
CC(C)NC(c1ccnc(Nc2ccc(C#N)cc2)n1)c1ccc(-c2ccc(C#N)cc2)cc1Cl (configuration not stated)	230	130	30000
N#Cc1ccc(Nc2nccc(C(NCC(F)(F)F)c3ccc(-c4ccc(C#N)cc4)cc3Cl)n2)cc1 (configuration not stated)	231	> 1070	> 241000
CCCNC(c1ccnc(Nc2ccc(C#N)cc2)n1)c1ccc(-c2ccc(C#N)cc2)cc1C(F)(F)F (configuration not stated)	1010	87	90000
Cc1cc(-c2ccc(C#N)cc2)ccc1C(NC1CC1)c1ccnc(Nc2ccc(C#N)cc2)n1 (configuration not stated)	156	> 1760	> 274000
CC(C)NC(c1ccnc(Nc2ccc(C#N)cc2)n1)c1ccc(-c2ccc(C#N)cc2)cc1OC(F)(F)F (configuration not stated)	927	24	23000
CC(C)NC(c1ccnc(Nc2ccc(C#N)cc2)n1)c1ccc(-c2ccc(C#N)cc2)cc1F (configuration not stated)	649	70	45000
N#Cc1ccc(Nc2nccc(C(NCCO)c3ccc(-c4ccc(C#N)cc4)cc3Cl)n2)cc1 (configuration not stated)	92	238	22000
CCCNC(c1ccnc(Nc2ccc(C#N)cc2)n1)c1ccc(-c2ccc(C#N)cc2)cc1C (configuration not stated)	146	> 1870	> 273000
N#CCCNC(c1ccnc(Nc2ccc(C#N)cc2)n1)c1ccc(-c2ccc(C#N)cc2)cc1Cl (configuration not stated)	71	> 3600	> 255000
N#Cc1ccc(Nc2nccc(C(NCCCl)c3ccc(-c4ccc(C#N)cc4)cc3Cl)n2)cc1 (configuration not stated)	42	5890	243000
N#Cc1ccc(Nc2nccc(C(NC3CC3)c3ccc(-c4ccc(C#N)cc4)cc3OC(F)(F)F)n2)cc1 (configuration not stated)	589	125	73000
CC(C)NC(c1ccnc(Nc2ccc(C#N)cc2)n1)c1ccc(-c2ccc(C#N)cc2)cc1C(F)(F)F (configuration not stated)	1190	25	29000
Cc1cc(-c2ccc(C#N)cc2)ccc1C(NC(C)C)c1ccnc(Nc2ccc(C#N)cc2)n1 (configuration not stated)	166	495	82000
CCNC(c1ccnc(Nc2ccc(C#N)cc2)n1)c1ccc(-c2ccc(C#N)cc2)cc1C(F)(F)F (configuration not stated)	153	146	22000
